We go through four compounds from ChEMBL document CHEMBL3286243, “Polyhydroxyanthraquinones as quorum sensing inhibitors from the guttates of Penicillium restrictum and their analysis by desorption electrospray ionization mass spectrometry” (J Nat Prod, 2014).

The experiment addresses T1, Accessory gene regulator protein A (Staphylococcus aureus) (UniProt P0A0I7).
T1 sequence (whole entry): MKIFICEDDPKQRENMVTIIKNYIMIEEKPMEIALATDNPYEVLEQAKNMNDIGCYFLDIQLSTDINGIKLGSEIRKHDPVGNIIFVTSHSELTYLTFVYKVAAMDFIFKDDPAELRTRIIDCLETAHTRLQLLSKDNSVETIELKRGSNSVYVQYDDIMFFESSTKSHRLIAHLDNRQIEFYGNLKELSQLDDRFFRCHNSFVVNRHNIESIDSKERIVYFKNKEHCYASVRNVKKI
As to the kind of experiment: Inhibition of AGR quorum sensing system-mediated delta toxin production in methicillin-resistant Staphylococcus aureus AH2759 incubated for 15 hrs by Western blotting analysis. Put shortly: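 Cultures from the agr P3-lux plate were pooled and filtered (0.22 μm). Medium (2.5 μL) was run on 15% SDS-PAGE and transferred to PVDF. Blots were blocked overnight at 4 °C in milk/BSA in TBST, then probed 1 h at rt with rabbit anti-delta toxin (1:2000) and HRP anti-rabbit (1:10 000). Detection was chemiluminescence on X-ray film. AIP-2-treated cultures were included.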

SMILES strings stand for the structures. Positions of bridges follow the written chain, without caps; N, C: chain ends. Residues, ends and D or L forms follow the SMILES beside them.

Regarding `O=C(O)c1cc(O)c2c(c1)C(=O)c1cc(O)c(O)c(O)c1C2=O`, the inhibition entry was “Dose-dependent effect”.
Turning to `CC(C)C[C@@H]1NC(=O)[C@H](CO)NC(=O)[C@H](CO)NC(=O)[C@@H](NC(=O)[C@H](C)NC(=O)[C@H](CC(N)=O)NC(=O)[C@@H](NC(=O)CN)C(C)C)CSC(=O)[C@H](Cc2ccccc2)NC1=O` (H-GVNACSSLF; thioester 5-C), the inhibition result was “Dose-dependent effect”.
Take `O=C1c2cc(O)cc(O)c2C(=O)c2c(O)cc(CO)cc21`: the inhibition result was “Dose-dependent effect”.
With `CC(=O)C(O)c1cc(O)c2c(c1)C(=O)c1cc(O)cc(O)c1C2=O` (centres undefined), the inhibition result is “Dose-dependent effect”.
